Assay results reported in ChEMBL document CHEMBL4011639, “Discovery of Novel Nucleotide Prodrugs with Improved Potency Against HCV Variants Carrying NS5B S282T Mutation” (J Med Chem, 2017).

How the values were obtained:
[1] = test system: Huh-7; assay: Cytotoxicity against human HuH7 cells assessed as reduction in cell viability up to 100 uM after 72 hrs by Cell Titer-Fluor Cell assay; format: cell-based; settings: huh-7, 72 h
Procedure, shortened: (§1)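 Huh7 cells carrying HCV genotype 1b replicon, 8000 per well, in duplicate 3-fold dilution series with 0.5% DMSO final; 72 h at 37 °C, 5% CO2. Viability read by Cell Titer-Fluor fluorescence after 5 min; replicon inhibition read by Bright-Glo luciferase luminescence in the same wells. EC50 and CC50 come from curve fitting.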

[2] = Inhibition of wild type NS5B in HCV genotype 1b replicon expressed in human HuH7 cells after 72 hrs by bright Glo-luciferase reporter gene assay; format: cell-based, Hepatitis C virus subtype 1b; settings: Hepatitis C virus, Huh-7, 72 h; procedure, shortened: as §1
[3] = test system: Hepatitis C virus subtype 1b; assay: Ratio of EC50 for HCV genotype 1b replicon NS5B S282T mutant to EC50 for wild type HCV genotype 1b replicon NS5B
Procedure, shortened: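 Huh7 cells carrying wild-type or S282T mutant HCV genotype 1b replicon, 8000 cells per well, exposed to 3-fold compound dilution series (0.5% DMSO final, duplicates) for 72 h at 37 °C, 5% CO2. Replicon activity read by Bright-Glo luciferase luminescence. EC50 averaged from duplicate determinations; ratio taken as S282T EC50 over wild-type EC50.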

[4] = Half life in human liver S9 fraction at 10 uM by LC/MS/MS analysis; format: ADME
Procedure, shortened: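 Compound at 10 μM working solution (1% DMSO, 5% MeOH in 100 mM Tris) incubated at 37 °C with human liver S9 at 1 mg protein/mL final. Reactions stopped with cold acetonitrile containing tolbutamide internal standard at 0, 5, 10, 20, 30 and 60 min. Parent measured by LC/MS/MS (MRM) as analyte/IS peak area ratio, given as percent remaining versus 0 min; half-life fitted.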

[5] = Half life in human plasma […] by LC/MS/MS analysis; format: ADME, cell-free
Procedure, shortened: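 Pooled human plasma adjusted to pH 7.4 and prewarmed, then spiked to 2 μM final from a 200 μM DMSO working solution, in duplicate. Sampled at 0, 10, 30, 60 and 120 min and quenched with acetonitrile containing tolbutamide and buspirone. LC/MS/MS (MRM) peak area ratios; ke from linear regression of the initial linear phase, t1/2 = ln2/ke.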

Structure (SMILES)	Activity [1]	EC50 [2]	Ratio EC50 [3]	half-life at 10 µM [4]	half-life [5]
CCCCOC(=O)Nc1ccn([C@@H]2O[C@H](CO[P@@](=O)(N[C@@H](C)C(=O)OC(C)C)Oc3ccccc3)[C@@H](O)[C@@]2(C)F)c(=O)n1	Non-Toxic	2610 nM			
CCCCCOC(=O)Nc1ccn([C@@H]2O[C@H](CO[P@@](=O)(N[C@@H](C)C(=O)OC(C)C)Oc3ccccc3)[C@@H](O)[C@@]2(C)F)c(=O)n1	Non-Toxic	> 10000 nM			
CC(C)OC(=O)[C@H](C)N[P@](=O)(OC[C@H]1O[C@@H](n2ccc(NC(=O)C(C)C)nc2=O)[C@](C)(F)[C@@H]1O)Oc1ccccc1	Non-Toxic	2200 nM			
CC(=O)Nc1ccn([C@@H]2O[C@H](CO[P@@](=O)(N[C@@H](C)C(=O)OC(C)C)Oc3ccccc3)[C@@H](O)[C@@]2(C)F)c(=O)n1	Non-Toxic	1040 nM			
CCOC(=O)Nc1ccn([C@@H]2O[C@H](CO[P@@](=O)(N[C@@H](C)C(=O)OC(C)C)Oc3ccccc3)[C@@H](O)[C@@]2(C)F)c(=O)n1	Non-Toxic	8360 nM			
CC(C)OC(=O)[C@H](C)N[P@](=O)(OC[C@H]1O[C@@H](n2ccc(NC(=O)C3CCC3)nc2=O)[C@](C)(F)[C@@H]1O)Oc1ccccc1	Non-Toxic	190 nM			
CC(C)OC(=O)[C@H](C)N[P@](=O)(OC[C@H]1O[C@@H](n2ccc(=O)[nH]c2=O)[C@](C)(F)[C@@H]1O)Oc1ccccc1 [SOFOSBUVIR]	Non-Toxic	150 nM	8.1	0.802 h	> 3.85 h
CC(C)OC(=O)[C@H](C)N[P@](=O)(OC[C@H]1O[C@@H](n2ccc(N)nc2=O)[C@](C)(F)[C@@H]1O)Oc1ccccc1	Non-Toxic	660 nM	4.1	1.78 h	> 3.85 h
CC(C)OC(=O)[C@H](C)N[P@](=O)(OC[C@H]1O[C@@H](n2ccc(NC(=O)c3ccc(Cl)cc3)nc2=O)[C@](C)(F)[C@@H]1O)Oc1ccccc1	Non-Toxic	1920 nM			
CCC(=O)Nc1ccn([C@@H]2O[C@H](CO[P@@](=O)(N[C@@H](C)C(=O)OC(C)C)Oc3ccccc3)[C@@H](O)[C@@]2(C)F)c(=O)n1	Non-Toxic	1480 nM			
CC(C)OC(=O)[C@H](C)N[P@](=O)(OC[C@H]1O[C@@H](n2ccc(NC(=O)C3CC3)nc2=O)[C@](C)(F)[C@@H]1O)Oc1ccccc1	Non-Toxic	2250 nM			
CC(C)OC(=O)[C@H](C)N[P@](=O)(OC[C@H]1O[C@@H](n2ccc(NC(=O)OCc3ccccc3)nc2=O)[C@](C)(F)[C@@H]1O)Oc1ccccc1	Non-Toxic	> 10000 nM			
CCCCCC(=O)Nc1ccn([C@@H]2O[C@H](CO[P@@](=O)(N[C@@H](C)C(=O)OC(C)C)Oc3ccccc3)[C@@H](O)[C@@]2(C)F)c(=O)n1	Non-Toxic	250 nM			
CCC(CC)OC(=O)Nc1ccn([C@@H]2O[C@H](CO[P@@](=O)(N[C@@H](C)C(=O)OC(C)C)Oc3ccccc3)[C@@H](O)[C@@]2(C)F)c(=O)n1	Non-Toxic	> 10000 nM			
CC(C)OC(=O)[C@H](C)N[P@](=O)(OC[C@H]1O[C@@H](n2ccc(NC(=O)Cc3ccccc3)nc2=O)[C@](C)(F)[C@@H]1O)Oc1ccccc1	Non-Toxic	1320 nM			
CC(C)OC(=O)[C@H](C)N[P@](=O)(OC[C@H]1O[C@@H](n2ccc(NC(=O)C(C)(C)Oc3ccc(Cl)cc3)nc2=O)[C@](C)(F)[C@@H]1O)Oc1ccccc1	Non-Toxic	4020 nM			

Structure (SMILES)	Activity [1]	EC50 [2]	Ratio EC50 [3]	half-life at 10 µM [4]	half-life [5]
CCCC(CCC)C(=O)Nc1ccn([C@@H]2O[C@H](CO[P@@](=O)(N[C@@H](C)C(=O)OC(C)C)Oc3ccccc3)[C@@H](O)[C@@]2(C)F)c(=O)n1	Non-Toxic	1640 nM			
CCCCC(=O)Nc1ccn([C@@H]2O[C@H](CO[P@@](=O)(N[C@@H](C)C(=O)OC(C)C)Oc3ccccc3)[C@@H](O)[C@@]2(C)F)c(=O)n1	Non-Toxic	190 nM			
CC(C)OC(=O)[C@H](C)N[P@](=O)(OC[C@H]1O[C@@H](n2ccc(NC(=O)/C=C/c3ccccc3)nc2=O)[C@](C)(F)[C@@H]1O)Oc1ccccc1	Non-Toxic	4080 nM			
CC(C)OC(=O)Nc1ccn([C@@H]2O[C@H](CO[P@@](=O)(N[C@@H](C)C(=O)OC(C)C)Oc3ccccc3)[C@@H](O)[C@@]2(C)F)c(=O)n1	Non-Toxic	3870 nM			
COc1ccc(C(=O)Nc2ccn([C@@H]3O[C@H](CO[P@@](=O)(N[C@@H](C)C(=O)OC(C)C)Oc4ccccc4)[C@@H](O)[C@@]3(C)F)c(=O)n2)cc1	Non-Toxic	> 10000 nM			
CC(C)OC(=O)[C@H](C)N[P@](=O)(OC[C@H]1O[C@@H](n2ccc(NC(=O)CCc3ccccc3)nc2=O)[C@](C)(F)[C@@H]1O)Oc1ccccc1	Non-Toxic	1470 nM			
CC(C)OC(=O)[C@H](C)N[P@](=O)(OC[C@H]1O[C@@H](n2ccc(NC(=O)OC3CCCCC3)nc2=O)[C@](C)(F)[C@@H]1O)Oc1ccccc1	Non-Toxic	> 10000 nM			
CC(C)COC(=O)Nc1ccn([C@@H]2O[C@H](CO[P@@](=O)(N[C@@H](C)C(=O)OC(C)C)Oc3ccccc3)[C@@H](O)[C@@]2(C)F)c(=O)n1	Non-Toxic	> 10000 nM			
CCC(CC)C(=O)Nc1ccn([C@@H]2O[C@H](CO[P@@](=O)(N[C@@H](C)C(=O)OC(C)C)Oc3ccccc3)[C@@H](O)[C@@]2(C)F)c(=O)n1	Non-Toxic	> 10000 nM			
CCCOC(=O)Nc1ccn([C@@H]2O[C@H](CO[P@@](=O)(N[C@@H](C)C(=O)OC(C)C)Oc3ccccc3)[C@@H](O)[C@@]2(C)F)c(=O)n1	Non-Toxic	6010 nM			
CC(C)CCC(=O)Nc1ccn([C@@H]2O[C@H](CO[P@@](=O)(N[C@@H](C)C(=O)OC(C)C)Oc3ccccc3)[C@@H](O)[C@@]2(C)F)c(=O)n1	Non-Toxic	670 nM			
CC(C)OC(=O)[C@H](C)N[P@](=O)(OC[C@H]1O[C@@H](n2ccc(NC(=O)C3CCCCC3)nc2=O)[C@](C)(F)[C@@H]1O)Oc1ccccc1	Non-Toxic	4200 nM			
CC(C)OC(=O)[C@H](C)N[P@](=O)(OC[C@H]1O[C@@H](n2ccc(NC(=O)c3ccccc3)nc2=O)[C@](C)(F)[C@@H]1O)Oc1ccccc1	Non-Toxic	1990 nM			
CCCCCCOC(=O)Nc1ccn([C@@H]2O[C@H](CO[P@@](=O)(N[C@@H](C)C(=O)OC(C)C)Oc3ccccc3)[C@@H](O)[C@@]2(C)F)c(=O)n1	Non-Toxic	> 10000 nM			
CC(C)C(=O)OC[C@H]1O[C@@H](n2ccc(N)nc2=O)[C@](C)(F)[C@@H]1OC(=O)C(C)C [MERICITABINE]	Non-Toxic	1110 nM			
